Experimental data pooled from the literature.
Lines come from different studies, so protocols differ.
Sample: plasma

| Compound | test system | conditions | half-life |
| --- | --- | --- | --- |
| COc1ccc([C@@H]2CN(C(=O)[C@@H](O)CO)C[C@@]2(C)[C@@H](C)O)cc1OC1CN(c2ccc(C)cn2)C1 | human | oral, 5 mg, single dose, healthy volunteers | 11.9 h |
| c1cnc2ccc(Nc3nc(NC4CC4)c4nc[nH]c4n3)cc2c1 | human | oral, 200 mg/m², patients | 2.1 h |
| COCCOc1cnc2ccn([C@H](C)c3nnc4c(F)cc(-c5cnn(C)c5)cn34)c(=O)c2c1 | human | oral, 150 mg, multiple doses, once daily, patients | 9.9 h |
| C[C@@H](Nc1cc(F)cc(F)c1)c1cc(C(=O)N(C)C)cc2c(=O)cc(N3CCOCC3)oc12 | human | oral, 120 mg, single dose, patients | 3.33 h |
| CO[C@@H]1[C@H](OC(=O)N2CC(CCN3CCOCC3)C2)CC[C@]2(CO2)[C@H]1[C@@]1(C)O[C@@H]1CC=C(C)C | human | subcutaneous, 1.2 mg, single dose, healthy volunteers | 0.72 h |
| Cn1cc(-c2ccc(S(=O)(=O)[C@@H]3C[C@@H](C(=O)NC4(C#N)CC4)N(C(=O)C4(C(F)(F)F)CC4)C3)c(C(F)(F)F)c2)cn1 | human | oral, 30 mg, single dose, fasted, healthy volunteers | 10.2 h |
| CC(C)(Sc1ccncc1-c1ccc(C#N)c2ccccc12)C(=O)O | male human | oral, 20 mg, single dose, fasted, healthy volunteers | 10.9 h |
| NS(=O)(=O)NCCNc1nonc1C(=NO)Nc1ccc(F)c(Br)c1 | human | oral, 600 mg, multiple doses, twice daily, steady state, patients | 3.3 h |
| CO[C@H]1CC[C@H](N2C(=O)CNc3ncc(-c4ccc(C(C)(C)O)nc4)nc32)CC1 | human | oral, 60 mg, patients | 5.64 h |
| CCNCCCNC/C=C\CNCCCNCC | human | intravenous, 150 mg, patients, infusion | 0.2 h |
| CC(C)(O)c1ccccc1-c1ccc2[nH]c(/C=C/c3ccc(C(F)(F)F)cc3)nc2c1 | male human | oral, 225 mg, single dose, fasted, healthy volunteers | 85.9 h |
| C#C[C@]1(COP(=O)(O)OP(=O)(O)OP(=O)(O)O)O[C@@H](n2cnc3c(N)nc(F)nc32)C[C@@H]1O | human | oral, 400 mg, single dose | 143 h |
| O=C(Nc1c(Cl)cncc1Cl)c1ccc(OC(F)F)c(OCC2CC2)c1 | human | oral, 0.25 mg, single dose | 20.9 h |
| COc1cc(C(=O)NC2CCN(C)CC2)c(F)cc1Nc1ncc(C(F)(F)F)c(Oc2cccc3c2C(=O)N(C)C3)n1 | human | oral, 300 mg, multiple doses, once daily, patients | 21.6 h |
| CC(C)n1cc(C#N)c2cc(-n3cc(C(=O)O)cn3)ccc21 | human | oral, 200 mg, single dose, fasted, healthy volunteers | 13.3 h |
